The MIC is the lowest concentration found to suppress growth. Lower therefore signals a more susceptible organism. What is called IC50 is the midpoint of a concentration-inhibition curve.

Converted amounts (≈) assume the structure as drawn. Some results are limits rather than exact numbers.

These results are taken from ChEMBL document CHEMBL1154888, “Discorhabdins from the Korean marine sponge Sceptrella sp” (J Nat Prod, 2010).

In one assay the test system is Bacillus subtilis. The assay is described as follows: Antibacterial activity against Bacillus subtilis ATCC 6633. Format: functional.
A further assay relates to Staphylococcus aureus. Kind of assay: Antibacterial activity against Staphylococcus aureus […]. Type of assay: functional.
Another assay has as its system Micrococcus luteus. The assay is described as follows: Antibacterial activity against Micrococcus luteus IFO 12708. Type of assay: functional.
In a further assay the test system is Escherichia coli. Kind of assay: Antibacterial activity against Escherichia coli ATCC 25922. Type of assay: functional.
A further assay deals with Proteus vulgaris. The assay is described as follows: Antibacterial activity against Proteus vulgaris ATCC 3851. Type of assay: functional.
The test system of the next assay is Salmonella enterica. The assay is described as follows: Antibacterial activity against Salmonella Typhimurium ATCC 14028. Type of assay: functional, Salmonella enterica subsp. enterica serovar Typhimurium.
Another assay relates to K562. Kind of assay: Cytotoxicity against human K562 cells assessed as viable cells after 72 hrs by MTS/PMS assay. Format: functional, cell-based. The conditions noted are these: K562, 72 h.
For the next assay, the target named is T1, Sortase A (Staphylococcus aureus, UniProt Q9S446).
T1 sequence (Q9S446 whole entry): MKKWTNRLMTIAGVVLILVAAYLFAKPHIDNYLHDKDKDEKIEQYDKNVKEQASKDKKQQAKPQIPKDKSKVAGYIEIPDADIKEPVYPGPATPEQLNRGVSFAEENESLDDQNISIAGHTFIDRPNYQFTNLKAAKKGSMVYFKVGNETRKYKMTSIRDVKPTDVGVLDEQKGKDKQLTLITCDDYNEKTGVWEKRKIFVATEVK
The assay is described as follows: Inhibition of Staphylococcus aureus sortase A after 1 hr in the presence of fluorescent peptide Dabcul-QALPETGEE-Edans by fluorimetry. A digest of the protocol: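 p-Hydroxymercuribenzoic acid (p-HMB) run alongside as the positive control.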

In assay [1] the target is T2, Sortase A (Staphylococcus aureus) (UniProt Q9S446).
T2 sequence (whole entry): T1 sequence (Q9S446 whole entry)
The assay is described as follows: Selectivity ratio, inhibition of recombinant sortase A from Staphylococcus aureus of drug over the para-(hydroxymercury)benzoic acid sodium salt.

Turning to `O=C1C2=C3C4=[N+](CCc5c[nH]c1c54)C1C[C@@]34C[C@@H](N2)SC4=CC1=O`, the MIC with Bacillus subtilis is 25 µg/mL; in the assay on Staphylococcus aureus, 100 µg/mL; with Micrococcus luteus, 6.25 µg/mL; against Escherichia coli it was above 100 µg/mL; with Proteus vulgaris, above 100 µg/mL; with Salmonella enterica, above 100 µg/mL. Besides, the IC50 in the assay on K562 came out at 6.1 µM.
Turning to `O=C1C=C[C@]2(C=C1Br)CCNC1=C2C2=NCCc3c[nH]c(c32)C1=O`, the MIC was 50 µg/mL (≈ 130 µM) against Bacillus subtilis; 100 µg/mL (≈ 260 µM) in the assay on Staphylococcus aureus; 50 µg/mL (≈ 130 µM) against Micrococcus luteus; above 100 µg/mL against Escherichia coli; 25 µg/mL (≈ 65.1 µM) against Proteus vulgaris; 50 µg/mL (≈ 130 µM) with Salmonella enterica. Also, the IC50 in the assay with K562 stood at 1.3 µM; on Sortase A, 186 µM.
With `O=C1C2=C3C4=[N+](CCc5c[nH]c1c54)C1[C@H](O)CC(=O)[C@@]3(C[C@@H](O)N2)[C@H]1O`, the MIC is above 100 µg/mL against Bacillus subtilis; above 100 µg/mL against Staphylococcus aureus; 50 µg/mL with Micrococcus luteus; above 100 µg/mL against Escherichia coli; above 100 µg/mL in the assay on Proteus vulgaris; above 100 µg/mL with Salmonella enterica. Further, the figures for the IC50 in the assay with K562 and at Sortase A were 2.2 µM and 6.5 µM, respectively. Further, the Selectivity ratio in [1] turned out to be 10.
As for `O=C1C2=C3C4=[N+](CCc5c[nH]c1c54)C1[C@H](O)C=C4S[C@@H](C[C@@]43[C@H]1O)N2`, the MIC is 100 µg/mL in the assay on Bacillus subtilis; above 100 µg/mL against Staphylococcus aureus; 25 µg/mL against Micrococcus luteus; above 100 µg/mL in the assay on Escherichia coli; 50 µg/mL in the assay with Proteus vulgaris; above 100 µg/mL against Salmonella enterica. For the same molecule, the IC50 in the assay with K562 worked out at 2.5 µM; at Sortase A it was 192 µM.
Take `O=C1C2=C3C4=[N+](CCc5c[nH]c1c54)C1C[C@@]34C[C@@H](N2)SC4=C[C@H]1O`: the MIC against Bacillus subtilis was 25 µg/mL; against Staphylococcus aureus, above 100 µg/mL; against Micrococcus luteus, 25 µg/mL; with Escherichia coli, above 100 µg/mL; against Proteus vulgaris it was 50 µg/mL; with Salmonella enterica, above 100 µg/mL. The values for the IC50 in the assay on K562 and on Sortase A were 2.1 µM and 75.7 µM, respectively.
Take `CO[C@H]1C2C(=O)C=C3S[C@H]4C[C@]31C1=C(N4)C(=O)c3[nH]cc4c3C1=[N+]2CC4`: the MIC with Bacillus subtilis is 50 µg/mL; against Staphylococcus aureus it was 50 µg/mL; against Micrococcus luteus it was 12.5 µg/mL; against Escherichia coli, above 100 µg/mL; against Proteus vulgaris, 100 µg/mL; with Salmonella enterica, 100 µg/mL. For the same molecule, the values for the IC50 in the assay on K562 and at Sortase A were 2.5 µM and 146 µM, respectively.
As to `O=C1C2=C3C4=[N+](CCc5c[nH]c1c54)C1C(=O)C=C4S[C@@H](C[C@@]43[C@H]1O)N2`, the MIC against Bacillus subtilis is 25 µg/mL; in the assay on Staphylococcus aureus it was 50 µg/mL; in the assay on Micrococcus luteus it was 12.5 µg/mL; with Escherichia coli, above 100 µg/mL; with Proteus vulgaris, 100 µg/mL; in the assay with Salmonella enterica, 100 µg/mL. The IC50 in the assay with K562 was 4.5 µM; at Sortase A, 130 µM.
As for `O=C1C=C[C@@]23C[C@@H](NC4=C2C2=NCCc5c[nH]c(c52)C4=O)SC3=C1` [1-DEBROMODISCORHABDIN B], the MIC in the assay with Bacillus subtilis was 12.5 µg/mL (≈ 37.3 µM); in the assay with Staphylococcus aureus, 25 µg/mL (≈ 74.5 µM); against Micrococcus luteus, 25 µg/mL (≈ 74.5 µM); against Escherichia coli it was above 100 µg/mL; against Proteus vulgaris, 50 µg/mL (≈ 149 µM); against Salmonella enterica, 50 µg/mL (≈ 149 µM). Also, the IC50 was 25 µM in the assay with K562 and 160 µM on Sortase A.
As for `O=C1C=C2S[C@H]3C[C@]2(C=C1Br)C1=C(N3)C(=O)c2[nH]cc3c2C1=NCC3` [(+)-DISCORHABDIN B], the MIC was 12.5 µg/mL (≈ 30.2 µM) against Bacillus subtilis; 50 µg/mL (≈ 121 µM) against Staphylococcus aureus; 25 µg/mL (≈ 60.3 µM) in the assay with Micrococcus luteus; above 100 µg/mL with Escherichia coli; 3.12 µg/mL (≈ 7.54 µM) against Proteus vulgaris; 100 µg/mL (≈ 241 µM) against Salmonella enterica. Moreover, the values for the IC50 with K562 and at Sortase A were 7.2 µM and 132 µM, respectively.
For `CC1(C)S[C@@H]2[C@H](NC(=O)[C@H](N)c3ccccc3)C(=O)N2[C@H]1C(=O)O` [AMPICILLIN], the MIC in the assay with Bacillus subtilis came out at 1.56 µg/mL (≈ 4.46 µM); against Staphylococcus aureus, 1.56 µg/mL (≈ 4.46 µM); against Micrococcus luteus it was 1.56 µg/mL (≈ 4.46 µM); in the assay on Escherichia coli, 12.5 µg/mL (≈ 35.8 µM); in the assay with Proteus vulgaris it was 3.12 µg/mL (≈ 8.93 µM); in the assay with Salmonella enterica, 3.12 µg/mL (≈ 8.93 µM).
On to `O=C1C=CC2(C=C1)CCNC1=C2C2=NCCc3c[nH]c(c32)C1=O` [DIDEBROMODISCORHABDIN C], for which the MIC with Bacillus subtilis, in the assay on Staphylococcus aureus, with Micrococcus luteus, with Escherichia coli, in the assay on Proteus vulgaris and against Salmonella enterica was above 100 µg/mL each time. Further, the IC50 with K562 worked out at 21 µM; on Sortase A, 127 µM.
Turning to `O=C1C2=C(C3=NCCc4c[nH]c1c43)C1(C=C(Br)C(O)C(Br)=C1)CCN2` (centres undefined) [DIHYDRODISCORHABDIN C], the MIC was 100 µg/mL (≈ 215 µM) against Bacillus subtilis; above 100 µg/mL against Staphylococcus aureus; 100 µg/mL (≈ 215 µM) against Micrococcus luteus; above 100 µg/mL with Escherichia coli; above 100 µg/mL against Proteus vulgaris; above 100 µg/mL with Salmonella enterica. Further, the IC50 with K562 was 20.2 µM; on Sortase A it was above 300 µM.
In the case of `O=C1C(Br)=CC2(C=C1Br)CCNC1=C2C2=NCCc3c[nH]c(c32)C1=O` [DISCORHABDIN C], the MIC against Bacillus subtilis was 25 µg/mL (≈ 54 µM); in the assay on Staphylococcus aureus, above 100 µg/mL; in the assay with Micrococcus luteus, 12.5 µg/mL (≈ 27 µM); in the assay on Escherichia coli, above 100 µg/mL; in the assay on Proteus vulgaris, 50 µg/mL (≈ 108 µM); with Salmonella enterica, above 100 µg/mL. The figures for the IC50 in the assay with K562 and on Sortase A were 25.2 µM and 165 µM, respectively.
As to `COc1cccc2c1C(=O)c1c(O)c3c(c(O)c1C2=O)C[C@@](O)(C(=O)CO)C[C@@H]3O[C@H]1C[C@H](N)[C@H](O)[C@H](C)O1` [DOXORUBICIN], the IC50 in the assay with K562 worked out at 8.5 µM.
For the molecule `O=C1C(NCCc2ccc(O)cc2)=CC2=NCCc3c[nH]c1c32` [MAKALUVAMINE D], the MIC is 25 µg/mL (≈ 81.3 µM) against Bacillus subtilis; above 100 µg/mL against Staphylococcus aureus; 50 µg/mL (≈ 163 µM) with Micrococcus luteus; above 100 µg/mL with Escherichia coli; above 100 µg/mL with Proteus vulgaris; 100 µg/mL (≈ 325 µM) in the assay with Salmonella enterica. Besides, the values for the IC50 in the assay with K562 and on Sortase A were 24.6 µM and 148 µM, respectively.
Turning to `O=C1C(NC2Cc3cc(Br)c(O)cc3S2)=CC2=NCCc3c[nH]c1c32` (centres undefined) [MAKALUVAMINE F], the MIC is 12.5 µg/mL (≈ 30 µM) in the assay with Bacillus subtilis; 50 µg/mL (≈ 120 µM) with Staphylococcus aureus; 3.12 µg/mL (≈ 7.51 µM) against Micrococcus luteus; above 100 µg/mL in the assay with Escherichia coli; 25 µg/mL (≈ 60.1 µM) in the assay with Proteus vulgaris; 100 µg/mL (≈ 240 µM) in the assay on Salmonella enterica. Besides, the half-maximal inhibitory concentration (IC50) in the assay with K562 stood at 8.9 µM; at Sortase A, 175 µM.
